Data reported in ChEMBL document CHEMBL5712920, “The histone methyltransferase inhibitor A-366 enhances hemoglobin expression in erythroleukemia cells upon co-exposure with chemical inducers in culture” (J Biol Res (Thessalon), 2021).

What was measured:
[1] = target: N-lysine methyltransferase SMYD2 (Mus musculus) (UniProt Q8R5A0); assay: Inhibition of SMYD2 in HMBA-stiumulated mouse FLC clone 745 cells assessed as increase in erythroid differentiation at IC50 concentration measured after 96 hrs by benzidine-H2O2 based assay (reference value: 79.45%); type: cell-based
[2] = target: N-lysine methyltransferase SMYD2 (Mus musculus) (UniProt Q8R5A0); assay: Inhibition of SMYD2 in HMBA-stiumulated mouse FLC clone 745 cells assessed as increase in erythroid differentiation at IC50 concentration measured after 72 hrs by benzidine-H2O2 based assay (reference value: 69.6%); type: cell-based
[3] = Cytotoxicity against HMBA-stiumulated mouse FLC clone 745 cells assessed as cell viability measured after 48 hrs by Neubauer chamber based microscopic analysis (reference value: 50.563%); type: toxicity; settings: HMBA-stimulated FLC clone 745 cells, read-out: Activity
[4] = Cytotoxicity against mouse FLC clone 745 cells assessed as reduction in cell viability measured after 48 hrs by Neubauer chamber based microscopic analysis; type: toxicity
[5] = target: Histone-lysine N-methyltransferase KMT5B (Mus musculus) (UniProt Q3U8K7); assay: Inhibition of SUV420H1 in HMBA-stiumulated mouse FLC clone 745 cells assessed as increase in erythroid differentiation at IC50 concentration measured after 96 hrs by benzidine-H2O2 based assay (reference value: 79.45%); type: cell-based
[6] = target: Histone-lysine N-methyltransferase KMT5B (Mus musculus) (UniProt Q3U8K7); assay: Inhibition of SUV420H1 in HMBA-stiumulated mouse FLC clone 745 cells assessed as increase in erythroid differentiation at IC50 concentration measured after 72 hrs by benzidine-H2O2 based assay (reference value: 69.6%); type: cell-based
[7] = target: Protein arginine N-methyltransferase 3 (Mus musculus) (UniProt Q922H1); assay: Inhibition of PRMT3 in HMBA-stiumulated mouse FLC clone 745 cells assessed as increase in erythroid differentiation at IC50 concentration measured after 96 hrs by benzidine-H2O2 based assay (reference value: 79.45%); type: cell-based
[8] = target: Protein arginine N-methyltransferase 3 (Mus musculus) (UniProt Q922H1); assay: Inhibition of PRMT3 in HMBA-stiumulated mouse FLC clone 745 cells assessed as increase in erythroid differentiation at IC50 concentration measured after 72 hrs by benzidine-H2O2 based assay (reference value: 69.6%); type: cell-based
FLC clone 745 = assay: Cytotoxicity against mouse FLC clone 745 cells assessed as reduction in cell viability at IC50 concentration measured up to 96 hrs by Neubauer chamber based microscopic analysis; type: toxicity; settings: flc clone 745, 96 h
Method in brief: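 MEL-745 cells treated continuously with compound at its previously determined 48 h IC50, without inducer, for up to 96 h. Total cell number counted daily in a Neubauer chamber. Final DMSO ≤0.2% v/v.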

[9] = target: Histone-lysine N-methyltransferase EZH2 (Mus musculus) (UniProt Q61188); assay: Inhibition of EZH2 in HMBA-stiumulated mouse FLC clone 745 cells assessed as increase in erythroid differentiation at IC50 concentration measured after 96 hrs by benzidine-H2O2 based assay (reference value: 79.45%); type: cell-based
[10] = target: Histone-lysine N-methyltransferase EZH2 (Mus musculus) (UniProt Q61188); assay: Inhibition of EZH2 in HMBA-stiumulated mouse FLC clone 745 cells assessed as increase in erythroid differentiation at IC50 concentration measured after 72 hrs by benzidine-H2O2 based assay (reference value: 69.6%); type: cell-based
[11] = target: Histone-lysine N-methyltransferase, H3 lysine-79 specific (Mus musculus) (UniProt F7CVL0); assay: Inhibition of DOT1L in HMBA-stiumulated mouse FLC clone 745 cells assessed as increase in erythroid differentiation at IC50 concentration measured after 96 hrs by benzidine-H2O2 based assay (reference value: 79.45%); type: cell-based
[12] = target: Histone-lysine N-methyltransferase, H3 lysine-79 specific (Mus musculus) (UniProt F7CVL0); assay: Inhibition of DOT1L in HMBA-stiumulated mouse FLC clone 745 cells assessed as increase in erythroid differentiation at IC50 concentration measured after 72 hrs by benzidine-H2O2 based assay (reference value: 69.6%); type: cell-based
[13] = Inhibition of G9a/GLP in HMBA-stiumulated mouse FLC clone 745 cells assessed as increase in erythroid differentiation at IC50 concentration measured after 96 hrs by benzidine-H2O2 based assay (reference value: 79.45%); settings: condition erythroleukemia
[14] = Inhibition of G9a/GLP in HMBA-stiumulated mouse FLC clone 745 cells assessed as increase in erythroid differentiation at IC50 concentration measured after 72 hrs by benzidine-H2O2 based assay (reference value: 69.6%); settings: condition erythroleukemia

Sequence of N-lysine methyltransferase SMYD2 (Mus musculus) (Q8R5A0 whole entry): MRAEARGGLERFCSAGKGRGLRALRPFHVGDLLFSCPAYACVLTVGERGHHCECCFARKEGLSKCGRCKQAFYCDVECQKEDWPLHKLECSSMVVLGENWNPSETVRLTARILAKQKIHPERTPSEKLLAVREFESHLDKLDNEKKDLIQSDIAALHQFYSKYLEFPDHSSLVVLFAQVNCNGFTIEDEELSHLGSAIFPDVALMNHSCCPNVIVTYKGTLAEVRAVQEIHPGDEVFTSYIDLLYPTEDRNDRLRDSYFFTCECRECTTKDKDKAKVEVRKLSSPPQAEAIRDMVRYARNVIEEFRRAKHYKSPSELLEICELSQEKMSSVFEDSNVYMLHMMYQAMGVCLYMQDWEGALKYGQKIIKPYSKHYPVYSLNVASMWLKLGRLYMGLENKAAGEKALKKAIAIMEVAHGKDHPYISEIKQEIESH
Sequence of Histone-lysine N-methyltransferase EZH2 (Mus musculus) (Q61188 whole entry): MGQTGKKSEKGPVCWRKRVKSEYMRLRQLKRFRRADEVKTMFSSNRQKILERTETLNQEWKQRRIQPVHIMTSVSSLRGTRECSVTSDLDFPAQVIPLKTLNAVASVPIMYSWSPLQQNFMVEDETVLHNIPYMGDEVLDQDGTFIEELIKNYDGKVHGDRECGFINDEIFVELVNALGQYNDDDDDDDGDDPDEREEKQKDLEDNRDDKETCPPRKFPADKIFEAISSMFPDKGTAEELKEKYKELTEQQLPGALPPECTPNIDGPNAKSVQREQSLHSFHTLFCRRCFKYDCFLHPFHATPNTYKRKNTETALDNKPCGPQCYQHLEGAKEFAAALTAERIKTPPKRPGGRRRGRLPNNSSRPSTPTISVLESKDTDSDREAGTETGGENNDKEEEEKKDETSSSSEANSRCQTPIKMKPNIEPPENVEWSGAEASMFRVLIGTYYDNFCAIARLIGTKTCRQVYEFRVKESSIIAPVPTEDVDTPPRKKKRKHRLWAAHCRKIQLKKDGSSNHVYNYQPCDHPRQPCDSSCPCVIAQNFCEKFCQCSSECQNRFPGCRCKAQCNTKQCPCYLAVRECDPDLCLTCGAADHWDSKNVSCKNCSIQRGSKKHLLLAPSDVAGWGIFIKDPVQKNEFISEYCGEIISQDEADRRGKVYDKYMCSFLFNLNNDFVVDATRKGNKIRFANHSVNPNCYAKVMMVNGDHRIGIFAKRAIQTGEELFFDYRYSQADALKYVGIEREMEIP
Sequence of Histone-lysine N-methyltransferase KMT5B (Mus musculus) (Q3U8K7 whole entry): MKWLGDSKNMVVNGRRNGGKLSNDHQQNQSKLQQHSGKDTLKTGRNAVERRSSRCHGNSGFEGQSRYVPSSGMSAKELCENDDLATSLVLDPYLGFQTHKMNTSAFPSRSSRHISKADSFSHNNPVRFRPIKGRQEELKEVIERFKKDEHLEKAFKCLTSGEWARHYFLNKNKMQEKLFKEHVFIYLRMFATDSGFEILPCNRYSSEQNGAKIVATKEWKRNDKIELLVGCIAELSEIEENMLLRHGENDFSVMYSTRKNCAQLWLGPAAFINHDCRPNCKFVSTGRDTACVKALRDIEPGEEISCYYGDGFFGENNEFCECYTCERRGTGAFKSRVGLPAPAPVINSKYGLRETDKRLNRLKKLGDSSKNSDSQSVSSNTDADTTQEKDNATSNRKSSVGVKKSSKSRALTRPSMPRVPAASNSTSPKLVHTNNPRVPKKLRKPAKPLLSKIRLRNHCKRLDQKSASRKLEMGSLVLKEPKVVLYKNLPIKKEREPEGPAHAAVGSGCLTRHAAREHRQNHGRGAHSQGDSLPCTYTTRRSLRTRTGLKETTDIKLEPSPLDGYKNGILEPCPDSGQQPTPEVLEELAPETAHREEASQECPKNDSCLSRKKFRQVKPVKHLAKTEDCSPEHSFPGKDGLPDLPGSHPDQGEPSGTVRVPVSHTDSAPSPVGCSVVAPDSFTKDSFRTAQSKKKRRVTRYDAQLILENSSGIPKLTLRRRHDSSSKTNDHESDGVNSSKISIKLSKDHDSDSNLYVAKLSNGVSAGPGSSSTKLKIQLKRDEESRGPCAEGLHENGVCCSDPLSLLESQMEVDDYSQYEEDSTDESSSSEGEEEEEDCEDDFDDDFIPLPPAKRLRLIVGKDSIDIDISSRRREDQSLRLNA
Sequence of Protein arginine N-methyltransferase 3 (Mus musculus) (Q922H1 whole entry): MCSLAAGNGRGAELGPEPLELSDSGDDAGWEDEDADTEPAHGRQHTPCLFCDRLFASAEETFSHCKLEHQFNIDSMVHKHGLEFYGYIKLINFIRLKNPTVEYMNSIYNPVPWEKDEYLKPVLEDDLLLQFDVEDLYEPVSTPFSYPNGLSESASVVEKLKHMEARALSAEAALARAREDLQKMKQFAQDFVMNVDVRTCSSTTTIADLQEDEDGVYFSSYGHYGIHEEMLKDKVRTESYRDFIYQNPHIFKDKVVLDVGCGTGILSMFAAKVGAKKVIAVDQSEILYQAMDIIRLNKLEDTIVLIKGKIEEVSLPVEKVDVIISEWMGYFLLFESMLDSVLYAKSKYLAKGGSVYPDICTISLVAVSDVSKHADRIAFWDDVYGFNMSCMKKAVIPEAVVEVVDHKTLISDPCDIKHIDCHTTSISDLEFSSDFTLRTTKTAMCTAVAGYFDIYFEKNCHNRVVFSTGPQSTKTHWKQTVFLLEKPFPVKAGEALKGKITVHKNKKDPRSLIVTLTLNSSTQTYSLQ
Sequence of Histone-lysine N-methyltransferase, H3 lysine-79 specific (Mus musculus) (F7CVL0 as listed by the source): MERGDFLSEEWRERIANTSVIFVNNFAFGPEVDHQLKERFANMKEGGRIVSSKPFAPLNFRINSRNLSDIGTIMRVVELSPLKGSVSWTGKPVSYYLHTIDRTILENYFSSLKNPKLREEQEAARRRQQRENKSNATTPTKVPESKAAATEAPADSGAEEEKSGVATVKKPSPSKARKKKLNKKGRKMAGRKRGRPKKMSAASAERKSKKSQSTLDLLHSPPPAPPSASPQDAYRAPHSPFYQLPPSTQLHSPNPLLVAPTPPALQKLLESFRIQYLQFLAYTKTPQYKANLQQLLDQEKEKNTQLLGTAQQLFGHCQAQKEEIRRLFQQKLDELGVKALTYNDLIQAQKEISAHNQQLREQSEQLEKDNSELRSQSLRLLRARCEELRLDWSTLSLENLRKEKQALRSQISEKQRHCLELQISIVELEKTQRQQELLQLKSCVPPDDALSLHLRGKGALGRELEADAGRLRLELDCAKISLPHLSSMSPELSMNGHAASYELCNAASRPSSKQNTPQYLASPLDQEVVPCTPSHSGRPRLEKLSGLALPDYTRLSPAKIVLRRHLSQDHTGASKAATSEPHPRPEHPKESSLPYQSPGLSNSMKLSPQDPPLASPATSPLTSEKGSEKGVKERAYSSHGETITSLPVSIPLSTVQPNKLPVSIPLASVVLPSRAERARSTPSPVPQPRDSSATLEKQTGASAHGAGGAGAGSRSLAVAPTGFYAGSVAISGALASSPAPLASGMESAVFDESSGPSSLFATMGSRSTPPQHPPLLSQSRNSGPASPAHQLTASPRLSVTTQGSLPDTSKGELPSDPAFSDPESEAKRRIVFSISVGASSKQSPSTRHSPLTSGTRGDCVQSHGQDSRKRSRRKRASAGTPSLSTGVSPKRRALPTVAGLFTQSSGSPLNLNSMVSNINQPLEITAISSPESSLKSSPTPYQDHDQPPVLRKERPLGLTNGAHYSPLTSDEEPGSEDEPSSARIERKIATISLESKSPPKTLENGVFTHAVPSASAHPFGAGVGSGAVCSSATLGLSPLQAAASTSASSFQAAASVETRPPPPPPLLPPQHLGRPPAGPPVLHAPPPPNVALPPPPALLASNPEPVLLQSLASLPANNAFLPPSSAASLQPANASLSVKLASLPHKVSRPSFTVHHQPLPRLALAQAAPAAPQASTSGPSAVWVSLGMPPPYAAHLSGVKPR

Row | SMILES | viability at 48 h [3] [%] | IC50 at 48 h [4] [nM] | other results
1 | Cc1cn(CCN2CCN(c3ccccc3-c3cc(C#N)cc(C(=O)NCCCN4CCCC4)c3)CC2)c2ccccc12 | 16.6 | 680 | inhibition [1]: 9%; inhibition [2]: 1.3%
2 | Clc1cc2c(NC3CCCC3)nnc(-c3ccncc3)c2cc1Cl | 27.2 | 20000 | inhibition [5]: 19%; inhibition [6]: < 1%
3 | O=C(NCC(=O)N1CCCC1)Nc1ccc2cnccc2c1 | 31.6 | 11000 | inhibition [7]: 47.7%; inhibition [8]: 18.9%
4 | CCN(C(=O)CO)[C@H]1CN(/C(=N\C#N)Nc2cccc(OC(F)F)c2)N=C1c1ccc(Cl)c(Cl)c1 | 22.8 | 4700 | inhibition [1]: 22.6%; inhibition [2]: 12.7%
5 | CN1CCN(c2ccc(-c3cccc(CN4CCOCC4)c3)cc2NC(=O)c2c[nH]c(=O)cc2C(F)(F)F)CC1 | 7.57 |  | Activity (FLC clone 745): Toxic
6 | CCCc1cc(C)[nH]c(=O)c1CNC(=O)c1cc(-c2ccnc(N3CCN(C)CC3)c2)cc2c1cnn2C(C)C | 20.6 | 2200 | inhibition [9]: < 1%; inhibition [10]: < 1%
7 | CC(C)N(CCCNC(=O)Nc1ccc(C(C)(C)C)cc1)C[C@H]1O[C@@H](n2cc(Br)c3c(N)ncnc32)[C@H](O)[C@@H]1O | 23.9 | 2300 | inhibition [11]: 6.64%; inhibition [12]: 4.3%
8 | COc1cc2c(NC3CCN(C(C)C)CC3)nc(N3CCC(F)(F)CC3)nc2cc1OCCCN1CCCC1 | 4.2 | 1600 | inhibition (INH) [13]: <1%; Activity (FLC clone 745): Toxic; inhibition (INH) [14]: <1%
9 | O=C([C@@H](Cc1cccc(C(F)(F)F)c1)NS(=O)(=O)c1cc(F)c2c(c1)CCNC2)N1CCCC1 | 18.7 | 20000 | 
10 | CCc1cc(C)[nH]c(=O)c1CNC(=O)c1cc(-c2ccc(N3CCN(C(C)C)CC3)nc2)cc2c1cnn2C(C)C | 6.96 | 3200 | inhibition [9]: < 1%; inhibition [10]: < 1%
11 | COc1cc2c(NC3CCN(C(C)C)CC3)nc(C3CCCCC3)nc2cc1OCCCN1CCCC1 | 7.56 | 440 | inhibition (INH) [13]: <1%; Activity (FLC clone 745): Toxic; inhibition (INH) [14]: <1%
